High-throughput results from PubChem.
STAT3 act-1: IL-6 driven STAT3 reporter potentiators, primary screen, U3A cells, luciferase, luminescence, MLSCN library. IL-6 STAT3-luciferase reporter; 100% = signal with IL-6 EC80 alone. activation (% of control), % at 5.6 µM. actives 0.91% (n = 190,000). AID 871, 2007;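 active = activation above the screen-wide mean of compound activation plus 3 SD, cut at about 130% in these data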
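Detection: reporter luminescence signal / Assay system: STAT1-lacking human U3A cells, STAT3 luciferase reporter / Incubation: compound pre-incubation 1 h before IL-6, then 6 h stimulation at 37 °C / Control set: IL-6-only high control / Read-out: % activation relative to IL-6 control / Probe or stimulus: Interleukin-6, 33 ng/mL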
STAT1 blocker: STAT1 signaling inhibitors, primary screen, cell-based, HTS, luciferase reporter; actives 0.35% (n = 200,000); inhibition, % at 5.5 µM; NIH 3T3 STAT1-luciferase reporter, IFN-gamma, luminescence;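 active = inhibition above a set limit, the mean inhibition across all tested compounds plus 3 SD, cut at about 34% in these data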
TNF death inh: inhibitors of TNF-alpha triggered necroptosis, primary screen, cell-based, Jurkat FADD-/-, single concentration; Jurkat FADD-/- TNF necroptosis rescue, ATP luminescence, 24 h; 0 = TNF only, 100 = no-TNF cells; activation (protection from cell death), % at 10 µM; actives 0.068% (n = 220,000); AID 463075, 2010;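 active = activation, meaning protection from cell death, of at least 50% relative to plate controls; inactive = activation below 50%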;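 note: necroptosis triggered by 40 ng/mL TNF-alpha added together with compound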
zVAD death inh: inhibitors of zVAD-triggered necroptosis, primary screen, L929 cells; L929 zVAD necroptosis rescue, ATP luminescence, 24 h; with zVAD 60 µM; viability rescue, % at 10 µM; actives 0.38% (n = 220,000); AID 1377, 2008;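 active = activation, scaled between plate controls, above about 75%, limit read from the data; inactive = activation under that limit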
STAT3 blocker: IL-6 driven STAT3 reporter inhibitors, primary screen, U3A cells, luciferase, luminescence, MLSCN library; IL-6 STAT3-luciferase reporter; host cell line lacks STAT1; inhibition, % at 5.5 µM; actives 0.89% (n = 190,000);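 active = inhibition above the mean inhibition across all screened compounds plus 3 SD, cut at about 44% in these data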
STAT3 act-2: STAT3 reporter potentiators, retest of hits, confirmation, U3A cells, luciferase, luminescence; shares compounds with STAT3 act-1; potentiation (% of control), % at 5.7 µM; AID 1267, 2008; actives 64% (n = 1,200); IL-6 potentiation; U3A cells lack STAT1; 100 means same as IL-6 alone;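 active = percent activation of the STAT3 luciferase reporter above a set limit taken from the earlier primary screen, cut at about 130% in these data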
NFkB act STAT3ct: NF-kB reporter activators in human cells, counter-screen for STAT3 activator project; shares compounds with STAT3 act-1; NF-kappaB reporter activation; activation (% of control), % at 5.7 µM; actives 11% (n = 1,200); AID 1309, 2008; in the data active = activation above about 120%;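 note: reporter induced by TNF-alpha stimulation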
STAT1 act STAT3c: STAT1 reporter activators, IFN-gamma induced, counter-screen for STAT3 activator project, cell-based, NIH 3T3, luciferase luminescence; shares compounds with STAT3 act-1; NIH 3T3 STAT1-luciferase reporter; activation (% of control), % at 5.7 µM; actives 13% (n = 1,200); AID 1318, 2008;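 active = activation above the solvent-only control well mean plus 3 SD, set per screening run, cut at about 120% in these data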
Each line names hits and unclear results; the compound was inactive in the other large screens (follow-up assays come after a bar, where shown). A selection: hits, their analogues and other compounds. The true share with any hit is near 2.1%.

COc1ccc(OCC(=O)NNC(=O)c2cccnc2)cc1	none
CS(=O)(=O)c1ccc(Sc2nc3ccccc3s2)c([N+](=O)[O-])c1	STAT3 act-1 147 | STAT3 act-2 inactive | NFkB act STAT3ct inactive | STAT1 act STAT3c inactive
Cc1ccc(NP(=O)(c2ccc(N(C)C)cc2NC(=O)c2cccs2)N2CCOCC2)cc1 (centres undefined)	STAT3 act-1 138.9 | STAT3 act-2 135.1 | NFkB act STAT3ct inactive | STAT1 act STAT3c inactive
S=c1[nH]nc(CSc2nc3ccccc3s2)o1	STAT3 act-1 142 | STAT3 act-2 142 | NFkB act STAT3ct inactive | STAT1 act STAT3c inactive
COc1cc(NC(=O)CSc2ncnc3c2cnn3Cc2ccccc2)cc(OC)c1	none
CN1CCS/C1=C\C=C1/SC(=S)N(CC(=O)O)C1=O	none
COc1ccc(-c2csc(NC(=O)CSc3nc(SC)ns3)n2)cc1	STAT3 act-1 137 | STAT3 act-2 140 | NFkB act STAT3ct inactive | STAT1 act STAT3c inactive
CCOC(=O)C1=C(CC)Nc2ccccc2N=C1NC(=O)c1cc(S(=O)(=O)N(C)C)ccc1Cl	none
O=S(=O)(Nc1ccc(Cl)cn1)c1ccc(Cl)cc1	none
Cc1ccc(NC(=O)c2cnc(N3CCN(c4ccccn4)CC3)c3ccccc23)c(Br)c1	STAT3 act-1 142.7 | STAT3 act-2 inactive | NFkB act STAT3ct inactive | STAT1 act STAT3c inactive
CC1=NN(c2ccccc2)C(=O)/C1=C/c1ccc[nH]1	STAT3 act-1 150 | STAT3 act-2 160 | NFkB act STAT3ct inactive | STAT1 act STAT3c inactive
Clc1ccc(C2Nc3ccccc3-n3cccc32)cc1 (centres undefined)	STAT3 act-1 166 | STAT3 act-2 160 | NFkB act STAT3ct inactive | STAT1 act STAT3c inactive
CCN(C(=O)CSc1nc2nc(C)cc(C)n2n1)c1cccc(C)c1	none
Cc1c(Cl)ccc2c1NC(=O)[C@]21[C@@H]2C(=O)N(Cc3ccccc3)C(=O)[C@@H]2[C@@H]2CCCN21	STAT3 act-1 141 | STAT3 act-2 inactive | NFkB act STAT3ct inactive | STAT1 act STAT3c inactive
CCOC(=O)C1=C(C)NC2=C(C(=O)CCC2)C1c1coc2ccccc2c1=O (centres undefined)	STAT3 act-1 145.3 | STAT3 act-2 149.8 | NFkB act STAT3ct inactive | STAT1 act STAT3c inactive
CCO[C@H]1OC(C(=O)N2CCOCC2)=C[C@@H](c2cn(C(C)=O)c3ccccc23)[C@@H]1CCCO	none (no result: STAT3 act-1, STAT3 blocker)
O=C(NN=C1CCCCCCC1)C(=O)NC1CCCCC1	none
Cn1ncc(Cl)c1C(=O)N1CCc2ccccc21	STAT3 act-1 155 | STAT3 act-2 140 | NFkB act STAT3ct inactive | STAT1 act STAT3c inactive
Cc1ccc(-c2[nH]c3cc(C(=O)NCCCn4ccnc4)ccc3c(=O)c2O)cc1	none (no result: STAT3 act-1, STAT1 blocker, STAT3 blocker)
CC(=O)c1ccc(NC(=S)Nc2ccc3[nH]c(=O)[nH]c3c2)cc1	none
COc1ccc(OC)c(NC(=O)c2[nH]c(C)c(C(C)=O)c2C)c1	STAT3 act-1 151 | STAT3 act-2 152 | NFkB act STAT3ct inactive | STAT1 act STAT3c inactive
COc1cccc(-n2c(SCC(=O)Nc3cc(C)on3)nc3c([nH]c4ccccc43)c2=O)c1	STAT3 act-1 144 | STAT3 act-2 135 | NFkB act STAT3ct inactive | STAT1 act STAT3c inactive
